# Calls of active or inactive are those of the source. No cut-off for these calls is given here.
# Tests used:
# [1] = test system: Huh7.5; assay: Effect on CD36 expression level in human Huh7.5 cells at 6.25 to 25 uM by Western blot analysis; type: functional, cell-based; details: dose 6.25-25 µM
# [2] = test system: Hepatitis C virus; assay: Synergistic antiviral activity against HCV J6/JFH/JC1 infected in human HuH7.5 cells assessed as combination index measured after 72 hrs in presence of sofosbuvir by Chou-Talalay method; type: functional, Hepacivirus hominis
# [3] = target: T1, Chondroitin sulfate N-acetylgalactosaminyltransferase 1 (Homo sapiens) (UniProt Q8TDX6); assay: Destabilization of CSGalNacT-1 in human Huh7.5 cells assessed as reduction in CSGalNacT-1 expression measured after 72 hrs by Western blot analysis; type: cell-based; details: dose 6.25-100 µM
# T1 sequence (whole entry): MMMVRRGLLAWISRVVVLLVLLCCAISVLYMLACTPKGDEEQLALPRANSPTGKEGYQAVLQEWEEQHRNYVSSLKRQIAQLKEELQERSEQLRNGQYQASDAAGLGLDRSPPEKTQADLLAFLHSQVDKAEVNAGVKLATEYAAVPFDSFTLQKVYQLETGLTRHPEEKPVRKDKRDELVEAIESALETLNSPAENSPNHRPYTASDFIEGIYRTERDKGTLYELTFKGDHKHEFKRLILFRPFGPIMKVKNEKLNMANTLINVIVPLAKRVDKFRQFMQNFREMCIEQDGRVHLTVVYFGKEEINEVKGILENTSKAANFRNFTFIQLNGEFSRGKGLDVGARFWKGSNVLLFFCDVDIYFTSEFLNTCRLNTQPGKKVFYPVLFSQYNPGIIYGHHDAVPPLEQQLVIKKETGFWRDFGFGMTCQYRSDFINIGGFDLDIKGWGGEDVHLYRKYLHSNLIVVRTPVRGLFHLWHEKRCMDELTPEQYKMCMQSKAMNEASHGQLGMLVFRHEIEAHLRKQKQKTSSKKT
# [4] = test system: Hepatitis C virus; assay: Synergistic antiviral activity against HCV J6/JFH/JC1 infected in human HuH7.5 cells assessed as combination index measured after 72 hrs in presence of simeprevir by Chou-Talalay method; type: functional, Hepacivirus hominis
# [5] = test system: Hepacivirus hominis; assay: Inhibition of HCV NS5A
# [6] = test system: Hepacivirus hominis; assay: Inhibition of HCV NS3/4a protease
# [7] = test system: Huh7.5; assay: Effect on Hsc70 expression level in human Huh7.5 cells at 6.25 to 25 uM by Western blot analysis; type: functional, cell-based; details: dose 6.25-25 µM
# [8] = test system: Hepatitis C virus; assay: Antiviral activity against HCV subgenomic replicon harboring I377-3'del.S infected in human GS4.3 cells assessed as inhibition of viral replication at 0.23 to 18.52 uM after 72 hrs by qRT-PCR analysis; type: functional, organism-based; details: Hepacivirus hominis, Liver, dose 0.23-18.52 µM
# Summary of the method: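 GS4.3 cells (Huh7 carrying HCV subgenomic replicon I377-3′del.S) seeded at 3 × 10^4/cm2, after 24 h treated with compound or solvent control. After 72 h intracellular RNA extracted and replicon RNA measured by qRT-PCR. Cytotoxicity checked by MTT at 72 h.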
# [9] = Cytotoxicity against human Huh7.5 cells assessed as reduction in cell viability incubated for 72 hrs by MTT assay; type: cell-based
# Summary of the method: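 Huh7.5 cells seeded at 3 × 10^4/cm2, grown 24 h, then exposed to compound for 72 h. Viability read by MTT assay. CC50 by Reed & Muench method, mean ± SD from three independent experiments.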
# [10] = test system: Hepatitis C virus; assay: Antiviral activity against wild-type HCV infected in human HuH7.5 cells assessed as reduction in viral protein levels at 6.25 to 100 uM measured after 72 hrs by Western blot assay; type: functional, organism-based; details: Hepacivirus hominis, dose 6.25-100 µM
# Summary of the method: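 Huh7.5 cells seeded at 3 × 10^4/cm2 and incubated 24 h. Infected with wild-type HCVcc stock (45 IU/cell) with compound or solvent control added at the same time. After 72 h, intracellular RNA measured by one-step qRT-PCR and core protein by Western blot. EC50 by Reed & Muench method, mean ± SD from three independent experiments.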
# [11] = test system: Hepatitis C virus; assay: Synergistic antiviral activity against HCV J6/JFH/JC1 infected in human HuH7.5 cells assessed as inhibition of viral protein levels at 6.25 uM in presence of simeprevir measured after 72 hrs by western blot analysis; type: functional, organism-based; details: Hepacivirus hominis
# Summary of the method: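 Huh7.5 cells infected with HCV (45 IU/cell) and simultaneously treated with compound (6.25 μM) alone, DAA alone, or both. […] Intracellular protein analysed by Western blot at 72 h. At least triplicate, mean ± SD, Student's t test.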
smiles,measurement,setting,value
COc1cc(/C=C/c2ccccc2)c(C(=O)O)c(O)c1CC=C(C)C,Activity,[1],inactive
same,CI,[2],0.693
same,Activity,[3],Dose-dependent effect
same,CI,[4],0.953
same,inhibition,[5],inactive
same,inhibition,[6],inactive
same,Activity,[7],inactive
same,Activity,[8],inactive
same,CC50 at 72 h,[9],91 µM
same,Activity,[10],Active
same,Activity,[11],Active

# — ChEMBL document CHEMBL4715793 (J Med Chem, 2016)
